Activity calls are given as the source filed them. The rule behind the calls is not given here.
What was measured:
Plasmodium falciparum [1] = experiment: Antiplasmodial activity against chloroquine-resistant Plasmodium falciparum Dd2 infected in human erythrocytes assessed as reduction in microbial growth after 72 hrs by SYBR green I staining based fluorescence assay; type: functional, organism-based; conditions: Dd2, Erythrocyte
How it was run: (§1)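 SYBR Green I assay: twofold serial dilutions on P. falciparum cultures at 1% parasitemia, 1% hematocrit, 37 °C, 5% CO₂, 72 h, max 0.1% DMSO. DMSO and CQ as growth and inhibition controls. Plates frozen at −80 °C, thawed, lysed in Tris/saponin/EDTA/Triton buffer with 0.01% SYBR Green I, 1 h dark at room temperature. Fluorescence read at 485 ex/530 em. EC50 by nonlinear dose–response fit.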

[2] = Resistant index, ratio of EC50 for antiplasmodial activity against chloroquine-resistant Plasmodium falciparum Dd2 to antiplasmodial activity against chloroquine-sensitive Plasmodium falciparum 3D7; type: functional
Plasmodium falciparum [3] = experiment: Antiplasmodial activity against chloroquine-sensitive Plasmodium falciparum 3D7 infected in human erythrocytes assessed as reduction in microbial growth after 72 hrs by SYBR green I staining based fluorescence assay; type: functional, organism-based; conditions: for EC50: 3D7, Erythrocyte; how it was run: as §1
[4] = Selectivity index, ratio of EC50 for cytotoxicity against human HepG2 cells to antiplasmodial activity against chloroquine-resistant Plasmodium falciparum Dd2; type: toxicity, cell-based; conditions: read-out: Ratio EC50
HepG2 = experiment: Cytotoxicity against human HepG2 cells assessed as reduction in cell viability after 48 hrs by MTS assay; type: cell-based; conditions: HepG2, 48 h
How it was run: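 HepG2 cells were seeded at 2250 per well and grown 24 h at 37 °C, 5% CO₂. Serial dilutions starting at 25 μM were added for a further 48 h. MTS was then added for 3 h at 37 °C and absorbance read at 490 nm. EC₅₀ came from nonlinear dose–response fits.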

| Structure (SMILES) | EC50 (Plasmodium falciparum [1]) [nM] | also measured |
| --- | --- | --- |
| COc1ccc2nc(/C=C/c3cccs3)cc(NCCN(C)C)c2c1 | 80 |  |
| COc1ccc(/C=C/c2cc(NCCN(C)C)c3cc(OC)ccc3n2)cc1 | 43.6 |  |
| COc1cc(/C=C/c2cc(NCCN(C)C)c3cc(F)ccc3n2)cc(OC)c1OC | 38.6 |  |
| FC(F)(F)c1ccc(/C=C/c2cc(NCCCN3CCOCC3)c3cc(Cl)ccc3n2)cc1 | 84.8 |  |
| COc1ccc(/C=C/c2cc(NCCN(C)C)c3cc(Cl)ccc3n2)cc1OC | 38.9 |  |
| COc1ccc2nc(CCc3ccncc3)cc(NCCN(C)C)c2c1 | 709 |  |
| Clc1ccc2nc(/C=C/c3ccncc3)cc(N3CCCC3)c2c1 | 1180 |  |
| CN(C)CCNc1cc(CCc2ccncc2)nc2ccc(Cl)cc12 | 259 |  |
| CN(C)CCNc1cc(/C=C/c2ccc(F)cc2)nc2ccccc12 | 25.5 |  |
| Fc1cc(/C=C/c2cc(NCCCCN3CCOCC3)c3cc(Cl)ccc3n2)cc(F)c1F | 130 |  |
| Fc1ccc(/C=C/C=C/c2cc(NCCCCN3CCOCC3)c3cc(Cl)ccc3n2)cc1 | 96.5 |  |
| Clc1ccc2nc(/C=C/c3ccncc3)cc(N3CCOCC3)c2c1 | 3590 |  |
| FC(F)(F)c1cc(/C=C/c2cc(NCCCCN3CCOCC3)c3cc(Cl)ccc3n2)cc(C(F)(F)F)c1 | 108 |  |
| Fc1ccc(/C=C/c2cc(NCCCCN3CCOCC3)c3cc(Cl)ccc3n2)nc1 | 73.1 |  |
| COc1ccc2nc(/C=C/c3cc(NCCN(C)C)c4cc(Cl)ccc4n3)ccc2c1 | 281 | Ratio EC50 [2]: > 1.3 |
| Fc1cc(F)cc(/C=C/c2cc(NCCCCN3CCOCC3)c3cc(Cl)ccc3n2)c1 | 185 |  |
| CN1CCN(CCNc2cc(/C=C/c3ccncc3)nc3ccc(Cl)cc23)CC1 | 53.3 |  |
| Fc1ccc(/C=C/c2cc(N3CCOCC3)c3cc(Cl)ccc3n2)cc1 | 6750 |  |
| Clc1ccc2nc(-c3ccncc3)cc(NCCCCN3CCOCC3)c2c1 | 796 |  |
| CN(C)CCNc1cc(/C=C/c2ccc([N+](=O)[O-])cc2)nc2ccc(F)cc12 | 30.9 |  |
| COc1ccc2nc(C)cc(NCCN(C)C)c2c1 | 5520 |  |
| Fc1cc(F)c(/C=C/c2cc(NCCCCN3CCOCC3)c3cc(Cl)ccc3n2)cc1F | 197 | Activity (Plasmodium falciparum [3]; Erythrocyte): Active |

| Structure (SMILES) | EC50 (Plasmodium falciparum [1]) [nM] | also measured |
| --- | --- | --- |
| Fc1ccc(/C=C/c2cc(N3CCCC3)c3cc(Cl)ccc3n2)cc1 | 428 |  |
| CN(C)CCNc1cc(/C=C/c2ccccc2)nc2ccc(F)cc12 | 21 |  |
| Fc1ccc(/C=C/c2cc(N3CCC(N4CCCCC4)CC3)c3cc(Cl)ccc3n2)cc1 | 487 | EC50 (Plasmodium falciparum [3]): 155 nM |
| COc1ccc2nc(/C=C/c3ccncc3)cc(NCCN(C)C)c2c1 | 38.8 |  |
| FC(F)(F)Oc1ccc(/C=C/c2cc(NCCCCN3CCOCC3)c3cc(Cl)ccc3n2)cc1 | 56.6 |  |
| CN(C)CCNc1cc(/C=C/C2CCCCC2)nc2ccc(Cl)cc12 | 394 | Ratio EC50 [2]: > 1.3 |
| CN1CCN(CCCCNc2cc(/C=C/c3ccccc3)nc3ccc(Cl)cc23)CC1 | 58.9 |  |
| Clc1ccc2nc(/C=C/c3ccncc3)cc(NCCN3CCCC3)c2c1 | 67.7 |  |
| CN(C)CCNc1cc(/C=C/c2ccco2)nc2ccc(F)cc12 | 82.6 |  |
| FC(F)(F)c1cccc(/C=C/c2cc(NCCCCN3CCOCC3)c3cc(Cl)ccc3n2)c1 | 33.9 |  |
| CN(C)CCNc1cc(/C=C/c2cccs2)nc2ccc(Cl)cc12 | 29.7 |  |
| CN(C)CCNc1cc(/C=C/c2cccnc2)nc2ccc(Cl)cc12 | 33.6 |  |
| CN(C)CCNc1cc(/C=C/c2ccc([N+](=O)[O-])cc2)nc2ccc(Cl)cc12 | 28.7 |  |
| COc1ccc(/C=C/c2cc(NCCN(C)C)c3cc(F)ccc3n2)cc1OC | 41.1 |  |
| COc1ccc2nc(/C=C/c3ccccc3[N+](=O)[O-])cc(NCCN(C)C)c2c1 | 56.3 |  |
| CN1CCN(CCCCNc2cc(/C=C/c3ccncc3)nc3ccc(Cl)cc23)CC1 | 33.4 | selectivity ratio [4]: 251; EC50 (Plasmodium falciparum [3]): 36.1 nM; Ratio EC50 [2]: 0.9; EC50 (HepG2): 8380 nM |
| CN(C)CCNc1cc(/C=C/c2cccs2)nc2ccc(F)cc12 | 111 |  |
| Fc1ccc(/C=C/c2cc(NCCCN3CCOCC3)c3cc(Cl)ccc3n2)cc1 | 40.8 |  |
| Fc1ccc(/C=C/c2cc(NCCN3CCCC3)c3cc(Cl)ccc3n2)cc1 | 92.3 |  |
| CN1CCN(CCCCNc2cc(/C=C/c3ccc(F)cc3)nc3ccc(Cl)cc23)CC1 | 43 |  |
| CN(C)CCNc1cc(/C=C/c2ccco2)nc2ccc(Cl)cc12 | 37 |  |
| CN(C)CCNc1cc(/C=C/c2cccc3ccccc23)nc2ccc(Cl)cc12 | 373 | Ratio EC50 [2]: > 1.3 |

Reference: ChEMBL document CHEMBL4665829, “Synthesis, Structure-Activity Relationship, and Antimalarial Efficacy of 6-Chloro-2-arylvinylquinolines” (J Med Chem, 2020)
